From ChEMBL document CHEMBL4038317, “Discovery of a Benzamide Derivative That Protects Pancreatic β-Cells against Endoplasmic Reticulum Stress” (J Med Chem, 2017) come the findings set out here.

In assay [1] the test system is INS1. In words: Cytoprotective activity in rat INS-1 cells assessed as protection against tunicamycin-induced ER stress-mediated reduction in cell viability after 3 days by CellTiter-Glo assay relative tunicamycin. Type of assay: functional. The note with it: INS1, 72 h. Put shortly: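 INS-1 cells, 3×10^3 per well, were co-treated with tunicamycin 0.1 μg/mL and compound for 72 h. Viability was read as intracellular ATP by luminescence and expressed as fold of no-tunicamycin cells. EC50 and maximum activity were taken as the increase in viability versus tunicamycin alone. Triplicate wells, three independent experiments.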

The subject of assay [2] is INS1. The experiment in a line: Cytoprotective activity in rat INS-1 cells assessed as protection against tunicamycin-induced ER stress-mediated reduction in cell viability after 3 days by CellTiter-Glo assay. The settings on record: INS1, 72 h.
The target of assay [3] is T1, Cyclic AMP-dependent transcription factor ATF-6 alpha (Rattus norvegicus) (UniProt G3V909).
T1 sequence (whole entry): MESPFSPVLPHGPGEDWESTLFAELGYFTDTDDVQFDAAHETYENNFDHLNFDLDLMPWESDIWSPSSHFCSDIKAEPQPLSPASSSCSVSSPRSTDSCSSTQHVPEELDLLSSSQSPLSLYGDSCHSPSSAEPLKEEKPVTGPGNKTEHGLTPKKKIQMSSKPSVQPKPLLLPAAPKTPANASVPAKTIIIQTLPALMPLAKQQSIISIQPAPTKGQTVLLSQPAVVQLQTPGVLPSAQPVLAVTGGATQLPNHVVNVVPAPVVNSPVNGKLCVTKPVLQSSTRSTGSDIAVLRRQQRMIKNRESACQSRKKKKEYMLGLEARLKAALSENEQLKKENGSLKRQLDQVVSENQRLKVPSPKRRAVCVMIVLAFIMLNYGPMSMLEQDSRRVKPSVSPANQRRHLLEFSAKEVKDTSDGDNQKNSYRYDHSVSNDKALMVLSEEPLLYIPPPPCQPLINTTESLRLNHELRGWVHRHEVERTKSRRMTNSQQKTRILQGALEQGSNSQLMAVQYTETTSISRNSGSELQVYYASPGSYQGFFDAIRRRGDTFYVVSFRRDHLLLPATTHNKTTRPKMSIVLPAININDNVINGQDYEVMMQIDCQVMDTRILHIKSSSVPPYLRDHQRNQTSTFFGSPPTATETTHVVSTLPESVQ
The experiment in a line: Inhibition of tunicamycin ER stress-induced ATF6 activation in rat INS-1 cells assessed as suppression of increase in […] mRNA levels up to 10 uM after 8 hrs by qRT-PCR analysis. It is filed as cell-based. Put shortly: (§1)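 INS-1 cells, 4×10^5 per well, were exposed to tunicamycin 0.1 μg/mL with compound or DMSO for 8 h. qRT-PCR for ATF4, CHOP, Bip, GRP94, or spliced XBP1 using splicing-specific primers. Values were normalized to cyclophilin A by ΔΔCt and given as fold over untreated control. Triplicate wells, 3 independent experiments.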
(Quantitative PCR measures a nucleic acid by following its amplification.)

Assay [4] deals with T1, Cyclic AMP-dependent transcription factor ATF-6 alpha (Rattus norvegicus). In words: Inhibition of tunicamycin ER stress-induced ATF6 activation in rat INS-1 cells assessed as suppression of increase in Bip mRNA levels up to 10 uM after 8 hrs by qRT-PCR analysis. It is filed as cell-based. Put shortly:
as §1

Assay [5] addresses T2, Eukaryotic translation initiation factor 2-alpha kinase 3 (Rattus norvegicus) (UniProt Q9Z1Z1).
T2 sequence (whole entry): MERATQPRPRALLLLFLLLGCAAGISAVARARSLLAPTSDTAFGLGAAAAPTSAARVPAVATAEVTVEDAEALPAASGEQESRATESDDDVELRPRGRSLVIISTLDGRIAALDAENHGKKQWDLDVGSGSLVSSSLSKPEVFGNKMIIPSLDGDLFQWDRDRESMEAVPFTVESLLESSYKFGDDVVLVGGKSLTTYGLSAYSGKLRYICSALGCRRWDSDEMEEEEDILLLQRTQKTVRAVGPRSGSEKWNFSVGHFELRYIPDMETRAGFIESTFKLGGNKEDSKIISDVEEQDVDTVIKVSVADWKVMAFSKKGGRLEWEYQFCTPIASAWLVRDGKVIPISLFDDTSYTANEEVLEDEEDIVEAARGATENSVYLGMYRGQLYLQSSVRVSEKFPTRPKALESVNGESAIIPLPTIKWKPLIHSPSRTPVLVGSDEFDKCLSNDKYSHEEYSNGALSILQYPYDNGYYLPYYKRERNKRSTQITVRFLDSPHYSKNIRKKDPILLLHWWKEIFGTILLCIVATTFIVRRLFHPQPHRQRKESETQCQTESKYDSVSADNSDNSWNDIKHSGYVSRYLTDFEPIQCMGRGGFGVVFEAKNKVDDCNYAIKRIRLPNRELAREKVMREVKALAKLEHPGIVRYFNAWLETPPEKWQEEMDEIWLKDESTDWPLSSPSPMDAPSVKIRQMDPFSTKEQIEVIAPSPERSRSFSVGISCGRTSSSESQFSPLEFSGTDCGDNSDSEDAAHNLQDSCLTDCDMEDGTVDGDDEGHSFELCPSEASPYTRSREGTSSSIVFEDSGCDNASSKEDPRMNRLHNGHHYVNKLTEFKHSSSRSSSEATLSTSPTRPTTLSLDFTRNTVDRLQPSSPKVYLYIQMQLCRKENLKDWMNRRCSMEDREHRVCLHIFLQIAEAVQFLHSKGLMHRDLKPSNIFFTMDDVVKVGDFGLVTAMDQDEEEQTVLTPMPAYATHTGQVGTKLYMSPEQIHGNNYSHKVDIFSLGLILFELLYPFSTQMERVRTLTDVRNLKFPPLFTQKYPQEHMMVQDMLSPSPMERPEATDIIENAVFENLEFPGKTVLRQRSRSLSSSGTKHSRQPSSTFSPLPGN
The experiment in a line: Inhibition of tunicamycin ER stress-induced PERK activation in rat INS-1 cells assessed as suppression of tunicamycin-induced increase in ATF4 protein levels up to 10 uM after 8 hrs by Western blot analysis. It is filed as cell-based. The method, boiled down: (§2)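 INS-1 cells were exposed to tunicamycin 0.1 μg/mL with compound or DMSO for 8 h. Lysates were immunoblotted for ATF4 and CHOP (1:1000). Bands were quantified by densitometry and normalized to α-tubulin; 3 independent experiments.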

Assay [6] has as its target T2, Eukaryotic translation initiation factor 2-alpha kinase 3 (Rattus norvegicus). In words: Inhibition of tunicamycin ER stress-induced PERK activation in rat INS-1 cells assessed as suppression of tunicamycin-induced increase in CHOP protein levels up to 10 uM after 8 hrs by Western blot analysis. Type of assay: cell-based. The method, boiled down: as §2
(In western blotting, separated proteins are transferred to a membrane and probed.)

Active and inactive are the calls of the source. The rule behind the calls is not given here.

A word on the EC50: it is the concentration at which the effect is half-maximal.

Take `O=C(NCCc1ccccc1)c1ccc(CN2CCCC2)cc1`: the Emax in assay [1] stood at 31%. The EC50 in assay [2] came out at 11 µM.
As for `O=C(NCCc1ccccc1)c1ccc(F)c(F)c1F`, the Emax in assay [1] amounted to 23%. In addition, the EC50 in assay [2] came out at 9.9 µM.
In the same order, the values of `O=C(NCc1ccc(Cl)cc1)c1ccc(CN2CCCCC2)cc1` are 77% and 9.5 µM.
In the same order, the values of `O=C(NCCc1cccc(Cl)c1)c1ccc2c(c1)OCCO2` are 42% and 21 µM.
As to `O=C(NCCc1ccc(Cl)c(Cl)c1)c1ccc(CN2CCCCC2)cc1`, the Emax in assay [1] came to 71%. For the same compound, in assay [2], the EC50 was found to be 24 µM.
As for `O=C(NCCc1ccccc1)c1cccc(F)c1`, in assay [1], the Emax is < 0%.
Still for that read-out and setting: the same measure for `Cc1ccccc1C(=O)NCCc1ccccc1`: 6%.
As for `C#CCOc1ccc(C(=O)NCCc2ccccc2)cc1`, the Emax in assay [1] came out at 54%. Also, in assay [2], the EC50 is > 30 µM.
As to `O=C(NCCc1cccc(Cl)c1)c1ccc2c(c1)OCO2`, in assay [1], the Emax came to 41%. In assay [2], the EC50 came out at 25 µM.
For `COc1ccc(C(=O)NCCc2cccc(Cl)c2)cc1OC`, in that order: 46% and 24 µM.
In the same order, the values of `CCOc1cccc(C(=O)NCCc2ccccc2)c1` are 49% and 26 µM.
`O=C(NCCc1ccccc1)c1cc(F)c(F)c(F)c1F`: the Emax in assay [1] was < 0%.
With `O=C(NCc1ccc(Cl)c(Cl)c1)c1ccc2c(c1)OCCO2`, the Emax in assay [1] stood at 68%. Also, the EC50 in assay [2] amounted to 3.6 µM.
On to `O=C(NCc1cccc(Cl)c1)c1cccc(CN2CCCCC2)c1`, for which the Emax in assay [1] stood at 90%. Besides, the EC50 in assay [2] is 0.41 µM.
In the same order, the values of `O=C(NCc1ccccc1Cl)c1ccc2c(c1)OCCO2` are 43% and 25 µM.
As for `O=C(NCc1ccccc1Br)c1ccc2c(c1)OCCO2`, the Emax in assay [1] came out at 38%. For the same compound, the EC50 in assay [2] is 25 µM.
Turning to `Nc1cccc(C(=O)NCCc2ccccc2)c1`, the Emax in assay [1] is < 0%.
For the compound `O=C(NCc1cccc(Br)c1)c1ccc(CN2CCCCC2)cc1`, in assay [1], the Emax was 81%. The EC50 in assay [2] was found to be 4.9 µM.
In the case of `O=C(NCCc1ccc(F)cc1)c1ccc2c(c1)OCCO2`, the Emax in assay [1] was 50%. Moreover, in assay [2], the EC50 came out at 21 µM.
For `O=C(NCc1cccc(C(F)(F)F)c1)c1cccc(CN2CCCCC2)c1`, in that order: 91% and 0.25 µM.
For the compound `O=C(NCc1ccc(Cl)cc1)c1cccc(CN2CCCCC2)c1`, the Emax in assay [1] amounted to 93%. Also, the EC50 in assay [2] was 0.24 µM.
For `O=C(NCCc1ccc(Cl)cc1)c1ccc(CN2CCCCC2)cc1`, in that order: 82% and 21 µM.
For `O=C(NCc1ccc(Cl)c(Cl)c1)c1ccc(CN2CCCCC2)cc1`, in that order: 78% and 1.8 µM.
On to `O=C(NCCc1ccccc1)c1ccc2c(c1)OCCO2`, for which the Emax in assay [1] came out at 47%. For the same compound, in assay [2], the EC50 was 19 µM.
Consider `O=C(NCc1ccccc1)c1cccc(CN2CCCCC2)c1`, for which the Emax in assay [1] was found to be 95%. Further, in assay [2], the EC50 was determined as 0.35 µM.
Regarding `O=C(NCCc1ccccc1)c1cccc([N+](=O)[O-])c1`, the Emax in assay [1] is < 0%.
For `CS(=O)(=O)Nc1cccc(C(=O)NCCc2ccccc2)c1`, in assay [1], the Emax stood at 24%. The EC50 in assay [2] came to 25 µM.
For `O=C(NCc1ccc(Cl)cc1)c1ccccc1CN1CCCCC1`, in that order: 73% and 6.9 µM.
In the same order, the values of `O=C(NCCc1ccccc1)c1ccc(CN2CCCCC2)cc1` are 87% and 21 µM.
Take `O=C(NCc1ccccc1Cl)c1cccc(CN2CCCCC2)c1`: the Emax in assay [1] is 93%. The EC50 in assay [2] turned out to be 2.04 µM.
For `O=C(NCc1ccccc1Cl)c1ccc(CN2CCCCC2)cc1`, in that order: 87% and 13 µM.
Consider `COc1ccccc1CCNC(=O)c1ccc2c(c1)OCCO2`, for which the Emax in assay [1] came to 29%. The half-maximal effective concentration (EC50) in assay [2] is > 30 µM.
For `COc1cccc(CNC(=O)c2cccc(CN3CCCCC3)c2)c1`, in that order: 92% and 0.96 µM.
In the same order, the values of `COc1ccc(CNC(=O)c2cccc(CN3CCCCC3)c2)cc1` are 93% and 1.12 µM.
For `O=C(NCc1ccc(Cl)cc1)c1ccc2c(c1)OCCO2`, the Emax in assay [1] amounted to 69%. Further, the EC50 in assay [2] was found to be 2.8 µM.
For `O=C(NCCc1ccccc1)c1ccc(Cl)c(Cl)c1`, in that order: 42% and 17 µM.
Consider `O=C(NCc1cccc(Cl)c1)c1ccc(CN2CCCCC2)cc1`, for which the Emax in assay [1] is 80%. Moreover, the EC50 in assay [2] is 2.2 µM.
For `Cc1ccc(C(=O)NCCc2ccccc2)cc1`, the Emax in assay [1] came to 25%. Moreover, the EC50 in assay [2] amounted to 20 µM.
For `COc1ccc(CCNC(=O)c2ccc3c(c2)OCCO3)cc1OC`, in assay [1], the Emax was determined as 5%. Moreover, in assay [2], the EC50 is > 30 µM. The inhibition entry in assay [3], in assay [4], in assay [5] and in assay [6] was “inactive” throughout.
As to `O=C(NCc1cccc(Cl)c1)c1ccc2c(c1)OCCO2`, in assay [1], the Emax came to 57%. Besides, in assay [2], the EC50 was 9.5 µM.
In the same order, the values of `O=C(NCCc1ccc(Cl)cc1)c1ccc2c(c1)OCCO2` are 51% and 15 µM.
Consider `O=C(NCc1cccc(Br)c1)c1ccc2c(c1)OCCO2`, for which, in assay [1], the Emax worked out at 69%. Further, the EC50 in assay [2] amounted to 5.5 µM.
`COc1ccc(CCNC(=O)c2ccc3c(c2)OCCO3)cc1`: in assay [1], the Emax is 26%. Moreover, the EC50 in assay [2] is > 30 µM.
For `CN(C)S(=O)(=O)c1ccc(C(=O)NCCc2ccccc2)cc1`, in that order: 37% and 19 µM.
In the same order, the values of `COc1ccc(C(=O)NCCc2ccccc2)cc1C` are 56% and 15 µM.
For `CC(C)Sc1ccccc1C(=O)NCCc1ccccc1`, in that order: 30% and > 30 µM.
